Data set [1] concerns the target T1, Cytochrome P450 1B1 (Homo sapiens, UniProt Q16678).
T1 sequence (Q16678 whole entry): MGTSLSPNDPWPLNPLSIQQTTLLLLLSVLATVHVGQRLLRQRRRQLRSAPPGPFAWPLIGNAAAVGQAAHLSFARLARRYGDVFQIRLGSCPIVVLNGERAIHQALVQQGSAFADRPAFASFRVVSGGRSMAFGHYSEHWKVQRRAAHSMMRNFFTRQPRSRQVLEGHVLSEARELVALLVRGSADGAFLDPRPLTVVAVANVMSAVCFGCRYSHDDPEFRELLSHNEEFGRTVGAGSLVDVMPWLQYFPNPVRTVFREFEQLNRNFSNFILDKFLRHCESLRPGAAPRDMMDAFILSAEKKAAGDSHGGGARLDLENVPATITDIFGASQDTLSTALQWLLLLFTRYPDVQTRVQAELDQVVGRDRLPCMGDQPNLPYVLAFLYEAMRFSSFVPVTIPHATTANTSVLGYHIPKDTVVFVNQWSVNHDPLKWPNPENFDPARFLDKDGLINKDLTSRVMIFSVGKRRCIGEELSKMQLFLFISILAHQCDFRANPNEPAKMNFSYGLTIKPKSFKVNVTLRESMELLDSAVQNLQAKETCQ
In words: Inhibition of human CYP1B1 assessed as reduction in 7-ethoxyresorufin O-deethylation activity by fluorescence based EROD assay. In outline: (§1)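 Recombinant human CYP1B1, 1A1 and 1A2 in a standard EROD assay. NADPH regeneration system: 1.3 mM NADP+, 3.3 mM G-6-P, 0.5 U/mL G6-PD. Incubation time 35 min for CYP1B1, 15 min for 1A1 and 50 min for 1A2. IC50 by Probit analysis; selectivity taken as the ratio of IC50 values.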

The next data set has as its target T2, Cytochrome P450 1A1 (Homo sapiens, UniProt P04798).
T2 sequence (P04798 whole entry): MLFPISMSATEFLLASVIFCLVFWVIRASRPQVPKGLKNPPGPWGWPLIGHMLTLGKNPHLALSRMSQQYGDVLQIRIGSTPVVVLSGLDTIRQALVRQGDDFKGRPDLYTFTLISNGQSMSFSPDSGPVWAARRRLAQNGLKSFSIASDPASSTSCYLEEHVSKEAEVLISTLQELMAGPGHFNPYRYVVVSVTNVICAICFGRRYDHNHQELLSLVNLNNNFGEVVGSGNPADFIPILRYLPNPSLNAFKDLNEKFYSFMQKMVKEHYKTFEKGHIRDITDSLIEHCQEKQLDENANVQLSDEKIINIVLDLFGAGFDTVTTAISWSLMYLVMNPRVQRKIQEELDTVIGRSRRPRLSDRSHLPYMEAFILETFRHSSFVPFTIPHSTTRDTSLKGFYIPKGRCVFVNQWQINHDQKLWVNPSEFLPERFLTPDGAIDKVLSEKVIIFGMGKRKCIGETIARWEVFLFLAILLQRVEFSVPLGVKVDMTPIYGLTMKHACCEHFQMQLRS
Briefly: Inhibition of human CYP1A1 assessed as reduction in 7-ethoxyresorufin O-deethylation activity by fluorescence based EROD assay. Format: ADME. In outline:
(§2)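 Recombinant human CYP1B1, 1A1 and 1A2 in a standard EROD assay. 7-Ethoxyresorufin fixed at 150 nM. NADPH regeneration system: 1.3 mM NADP+, 3.3 mM G-6-P, 0.5 U/mL G6-PD. Incubation time 35 min for CYP1B1, 15 min for 1A1 and 50 min for 1A2. Resorufin fluorescence read at ex 545 / em 590 nm. IC50 by Probit analysis; selectivity taken as the ratio of IC50 values.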

The target of the next data set is T3, Cytochrome P450 1A2 (Homo sapiens, UniProt P05177).
T3 sequence (P05177 whole entry): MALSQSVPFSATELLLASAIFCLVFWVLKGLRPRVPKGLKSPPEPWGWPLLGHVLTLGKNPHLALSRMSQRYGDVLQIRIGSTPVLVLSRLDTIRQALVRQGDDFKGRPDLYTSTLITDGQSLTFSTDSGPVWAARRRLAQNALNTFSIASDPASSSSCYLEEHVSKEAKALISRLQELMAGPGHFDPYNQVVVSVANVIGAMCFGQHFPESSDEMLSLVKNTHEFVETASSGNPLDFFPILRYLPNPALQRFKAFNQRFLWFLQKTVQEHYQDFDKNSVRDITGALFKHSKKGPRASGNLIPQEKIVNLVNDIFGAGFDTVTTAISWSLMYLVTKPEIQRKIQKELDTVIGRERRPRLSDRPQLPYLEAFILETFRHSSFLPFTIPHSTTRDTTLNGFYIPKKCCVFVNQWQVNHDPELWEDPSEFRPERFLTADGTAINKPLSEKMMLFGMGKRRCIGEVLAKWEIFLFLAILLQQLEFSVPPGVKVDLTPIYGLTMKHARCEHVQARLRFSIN
Briefly: Inhibition of human CYP1A2 assessed as reduction in 7-ethoxyresorufin O-deethylation activity by fluorescence based EROD assay. Format: ADME. In outline: as §1

The species entered for data set [2] is Homo sapiens. Briefly: Selectivity index, ratio of IC50 for human CYP1A1 to IC50 for human CYP1B1. In outline: as §2
The species named for data set [3] is Homo sapiens. Briefly: Selectivity index, ratio of IC50 for human CYP1A2 to IC50 for human CYP1B1. The procedure, abridged:
as §2

Data set [4] concerns the target T1, Cytochrome P450 1B1. In words: Potency index, ratio of IC50 for ANF to IC50 for compound against human CYP1B1 assessed as reduction in 7-ethoxyresorufin O-deethylation activity by fluorescence based EROD assay. The following applies: read-out: Ratio IC50. The procedure, abridged: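 Recombinant human CYP1B1 EROD assay with 150 nM 7-ethoxyresorufin. NADPH regeneration system (1.3 mM NADP+, 3.3 mM G-6-P, 0.5 U/mL G6-PD) replaced NADPH. Incubated 35 min; resorufin fluorescence read at ex 545/em 590 nm. IC50 by Probit analysis. ANF was the positive control in the same assay, and the index divides its IC50 by the compound's IC50.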

Data set [5] deals with MCF7. Briefly: Cytotoxicity against human MCF7 cells over-expressing CYP1B1 after 48 hrs by MTT assay. Format: functional, cell-based. The following applies: MCF7, 48 h. In outline:
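CYP1B1-expressing MCF-7 (MCF-7/1B1) made by exposing parental cells to 10 nM TCDD for 96 h, with daily renewal of medium containing fresh 10 nM TCDD. Standard MTT assay, 48 h exposure to docetaxel alone or combined with a CYP1B1 inhibitor (5 or 10 μM). Wells with inhibitor alone (10 μM) served as negative control. Five concentrations, four replicate wells each, three plates.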

The subject of data set [6] is MCF7. In words: Cytotoxicity against human MCF7 cells after 48 hrs by MTT assay. The data set is classed as functional, cell-based. The following applies: MCF7, 48 h. In outline:
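MCF-7 cells grown in RPMI-1640 with 10% FBS at 37 °C, 5% CO2 and subcultured every 3 days at 1:5. Standard MTT assay with a 48 h exposure to freshly prepared docetaxel. Five concentrations per plate, four replicate wells each, three replicate plates. Viability is percent surviving cells relative to control. IC50 is the average of three parallel experiments.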

Data set [7] relates to MCF7. In words: Resistance index, ratio of IC50 for human MCF7 cells over-expressing CYP1B1 to IC50 for human MCF7 cells. Format: functional.

With `COc1ccc(OC)c2c1c(OC)cc1c(=O)cc(-c3ccccc3)oc12`, the IC50 at Cytochrome P450 1B1 [1] worked out at 0.2 nM; on Cytochrome P450 1A1 it was 4.8 nM; at Cytochrome P450 1A2, 16.1 nM. Besides, the Ratio IC50 turned out to be 24 in the data set filed under Homo sapiens [2] and 81 in the data set listed under Homo sapiens [3]. For the same compound, the selectivity ratio at Cytochrome P450 1B1 [4] came to 6.
Regarding `CC(=O)O[C@@]12CO[C@@H]1C[C@H](O)[C@@]1(C)C(=O)[C@H](O)C3=C(C)[C@@H](OC(=O)[C@H](O)[C@@H](NC(=O)OC(C)(C)C)c4ccccc4)C[C@@](O)([C@@H](OC(=O)c4ccccc4)[C@H]21)C3(C)C.O.O.O` [DOCETAXEL], the IC50 in the data set with MCF7 [5] was 140000 nM; in the data set with MCF7 [6] it was 27600 nM. Moreover, the “Ratio IC50” value in the data set on MCF7 [7] is recorded as 5.
Consider `COc1ccc(OC)c2c1c(OC)cc1c(=O)c(O)c(-c3ccccc3F)oc12`, for which the results for the IC50 on Cytochrome P450 1B1 [1], on Cytochrome P450 1A1 and at Cytochrome P450 1A2 were 1.2 nM, 27.5 nM and 29.4 nM, respectively. The Ratio IC50 in the data set filed under Homo sapiens [2] is 23; in the data set filed under Homo sapiens [3] it was 25.
As to `COc1ccc(-c2cc(=O)c3cc(OC)c4c(OC)ccc(OC)c4c3o2)cc1`, the values for the IC50 at Cytochrome P450 1B1 [1], on Cytochrome P450 1A1 and at Cytochrome P450 1A2 were 1.1 nM, 12.9 nM and 16.4 nM, respectively. Also, the results for the Ratio IC50 in the data set listed under Homo sapiens [2] and in the data set listed under Homo sapiens [3] were 12 and 15, respectively.
